In ChEMBL document CHEMBL3352496, “Design, synthesis and evaluation of novel triazole core based P-glycoprotein-mediated multidrug resistance reversal agents” (Bioorg Med Chem, 2014):

Experiments:
[1] = Reversal of P-gp-mediated multidrug resistance in human K562/A02 cells assessed as reduction of adriamycin IC50 at 5 uM after 48 hrs by MTT assay; type: cell-based; conditions: K562/A02, 48 h
Method in brief: (§1)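 MTT on K562/A02 cells exposed to a series of adriamycin concentrations, with or without modulator at 5 µM; 0.1% DMSO as solvent control. Reversal fold = adriamycin IC50 without modulator / IC50 with modulator.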

[2] = Resistance factor, ratio of adriamycin IC50 for human K562/A02 cells over-expressing Pgp to adriamycin IC50 for human K562/A02 cells over-expressing Pgp in presence of 5 uM compound; type: functional; method in brief: as §1
[3] = Cytotoxicity against human K562/A02 cells at 5 uM after 48 hrs by MTT assay; type: cell-based; conditions: k562/a02, 48 h
Method in brief: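 Adriamycin-selected K562/A02 cells given test compound alone at 5 µM for 48 h; cytotoxicity scored by MTT as intrinsic growth inhibition.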

[4] = Reversal of P-gp-mediated multidrug resistance in human K562/A02 cells assessed as reduction of adriamycin IC50 at 2.5 uM after 48 hrs by MTT assay; type: cell-based; conditions: K562/A02, 48 h
Method in brief: (§2)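 K562/A02 (P-gp-overexpressing) cells given graded adriamycin plus modulator at 2.5, 1.25, 0.625, 0.31, 0.156, 0.078 or 0.04 µM; verapamil 2.5 µM as positive control; adriamycin IC50 by MTT. Reversal fold = IC50 without modulator / IC50 with modulator. Two to three experiments, mean ± SEM.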

[5] = Resistance factor, ratio of adriamycin IC50 for human K562/A02 cells over-expressing Pgp to adriamycin IC50 for human K562/A02 cells over-expressing Pgp in presence of 2.5 uM compound; type: functional; method in brief: as §2
[6] = Reversal of P-gp-mediated multidrug resistance in human K562/A02 cells assessed as reduction of adriamycin IC50 at 5 uM incubated for 24 hrs prior to adriamycin treatment measured after 48 hrs by MTT assay; type: cell-based
Method in brief: (§3)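 K562/A02 cells incubated 24 h with 5 µM modulator, verapamil or vehicle, then washed with growth medium. […] Reversal fold = IC50 without modulator / IC50 with modulator. Two to three experiments, mean ± SEM.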

[7] = Reversal of P-gp-mediated multidrug resistance in human K562/A02 cells assessed as reduction of adriamycin IC50 at 5 uM incubated for 24 hrs followed by adriamycin treatment post compound washout measured after 48 hrs by MTT assay; type: cell-based; method in brief: as §3
[8] = Reversal of P-gp-mediated multidrug resistance in human K562/A02 cells assessed as reduction of adriamycin IC50 at 5 uM incubated for 24 hrs followed by adriamycin treatment 6 hrs post compound washout measured after 48 hrs by MTT assay; type: cell-based; method in brief: as §3
[9] = Reversal of P-gp-mediated multidrug resistance in human K562/A02 cells assessed as reduction of adriamycin IC50 at 5 uM incubated for 24 hrs followed by adriamycin treatment 12 hrs post compound washout measured after 48 hrs by MTT assay; type: cell-based; method in brief: as §3
[10] = Resistance factor, ratio of adriamycin IC50 for human K562/A02 cells over-expressing Pgp to adriamycin IC50 for human K562/A02 cells over-expressing Pgp in presence of 5 uM compound incubated for 24 hrs prior to adriamycin treatment; type: functional; method in brief: as §3
[11] = Resistance factor, ratio of adriamycin IC50 for human K562/A02 cells over-expressing Pgp to adriamycin IC50 for human K562/A02 cells over-expressing Pgp in presence of 5 uM compound incubated for 24 hrs followed by adriamycin treatment post compound washout; type: functional; method in brief: as §3
[12] = Cytotoxicity against human K562/A02 cells after 48 hrs by MTT assay; type: functional, cell-based; conditions: K562/A02, 48 h
[13] = Cytotoxicity against human GES-1 cells after 48 hrs by MTT assay; type: cell-based; conditions: GES1, 48 h
[14] = Reversal of P-gp-mediated multidrug resistance in human K562/A02 cells assessed as reduction of adriamycin IC50 at 1.25 uM after 48 hrs by MTT assay; type: cell-based; conditions: K562/A02, 48 h; method in brief: as §2
[15] = Reversal of P-gp-mediated multidrug resistance in human K562/A02 cells assessed as reduction of adriamycin IC50 at 0.625 uM after 48 hrs by MTT assay; type: cell-based; conditions: K562/A02, 48 h; method in brief: as §2
[16] = Reversal of P-gp-mediated multidrug resistance in human K562/A02 cells assessed as reduction of adriamycin IC50 at 0.31 uM after 48 hrs by MTT assay; type: cell-based; conditions: K562/A02, 48 h; method in brief: as §2
[17] = Reversal of P-gp-mediated multidrug resistance in human K562/A02 cells assessed as reduction of adriamycin IC50 at 0.156 uM after 48 hrs by MTT assay; type: cell-based; conditions: K562/A02, 48 h; method in brief: as §2
[18] = Reversal of P-gp-mediated multidrug resistance in human K562/A02 cells assessed as reduction of adriamycin IC50 at 0.078 uM after 48 hrs by MTT assay; type: cell-based; conditions: K562/A02, 48 h; method in brief: as §2
[19] = Reversal of P-gp-mediated multidrug resistance in human K562/A02 cells assessed as reduction of adriamycin IC50 at 0.04 uM after 48 hrs by MTT assay; type: cell-based; conditions: K562/A02, 48 h; method in brief: as §2
[20] = Resistance factor, ratio of adriamycin IC50 for human K562/A02 cells over-expressing Pgp to adriamycin IC50 for human K562/A02 cells over-expressing Pgp in presence of 1.25 uM compound; type: functional; method in brief: as §2
[21] = Resistance factor, ratio of adriamycin IC50 for human K562/A02 cells over-expressing Pgp to adriamycin IC50 for human K562/A02 cells over-expressing Pgp in presence of 0.625 uM compound; type: functional; method in brief: as §2
[22] = Resistance factor, ratio of adriamycin IC50 for human K562/A02 cells over-expressing Pgp to adriamycin IC50 for human K562/A02 cells over-expressing Pgp in presence of 0.31 uM compound; type: functional; method in brief: as §2
[23] = Resistance factor, ratio of adriamycin IC50 for human K562/A02 cells over-expressing Pgp to adriamycin IC50 for human K562/A02 cells over-expressing Pgp in presence of 0.156 uM compound; type: functional; method in brief: as §2
[24] = Resistance factor, ratio of adriamycin IC50 for human K562/A02 cells over-expressing Pgp to adriamycin IC50 for human K562/A02 cells over-expressing Pgp in presence of 0.078 uM compound; type: functional; method in brief: as §2
[25] = Resistance factor, ratio of adriamycin IC50 for human K562/A02 cells over-expressing Pgp to adriamycin IC50 for human K562/A02 cells over-expressing Pgp in presence of 0.04 uM compound; type: functional; method in brief: as §2
K562/A02 [26] = test: Reversal of P-gp-mediated multidrug resistance in human K562/A02 cells assessed as reduction of adriamycin IC50 after 48 hrs by MTT assay; type: cell-based
[27] = Resistance factor, ratio of adriamycin IC50 for human K562/A02 cells over-expressing Pgp to adriamycin IC50 for human K562/A02 cells over-expressing Pgp in presence of 5 uM compound incubated for 24 hrs followed by adriamycin treatment 6 hrs post compound washout; type: functional; method in brief: as §3
[28] = Resistance factor, ratio of adriamycin IC50 for human K562/A02 cells over-expressing Pgp to adriamycin IC50 for human K562/A02 cells over-expressing Pgp in presence of 5 uM compound incubated for 24 hrs followed by adriamycin treatment 12 hrs post compound washout; type: functional; method in brief: as §3
K562/A02 [29] = test: Inhibition of P-gp mediated efflux in human K562/A02 cells assessed as intracellular rhodamine-123 accumulation at 0.5 uM incubated for 60 mins prior to substrate addition measured after 90 mins by flow cytometry relative to control; type: cell-based
Method in brief: (§4)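 K562 and K562/A02 cells pretreated 60 min with 0.5, 2.5 or 5 µM test compound or verapamil, then 5 µM rhodamine-123 added for 90 min. Cells washed twice with PBS and resuspended in medium; mean fluorescence read by flow cytometry. Fold change taken against 0.1% DMSO control in each cell group. Three independent experiments, mean ± SD.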

K562/A02 [30] = test: Inhibition of P-gp mediated efflux in human K562/A02 cells assessed as intracellular rhodamine-123 accumulation at 2.5 uM incubated for 60 mins prior to substrate addition measured after 90 mins by flow cytometry relative to control; type: cell-based; method in brief: as §4
K562/A02 [31] = test: Inhibition of P-gp mediated efflux in human K562/A02 cells assessed as intracellular rhodamine-123 accumulation at 5 uM incubated for 60 mins prior to substrate addition measured after 90 mins by flow cytometry relative to control; type: cell-based; method in brief: as §4
K562/A02 [32] = test: Inhibition of P-gp mediated efflux in human K562/A02 cells assessed as intracellular rhodamine-123 accumulation incubated for 60 mins prior to substrate addition measured after 90 mins by flow cytometry relative to control; type: cell-based; method in brief: as §4
K562/A02 [33] = test: Inhibition of P-gp mediated efflux in human K562/A02 cells assessed as intracellular rhodamine-123 accumulation at 5 uM incubated for 60 mins prior to substrate addition measured after 90 mins by flow cytometry relative to DMSO control

## COc1ccc(C(=O)Nc2ccccc2OCc2cn(CCN3CCc4cc(OC)c(OC)cc4C3)nn2)cc1
[1]
  IC50: 6.25 µM
[2]
  Ratio IC50: 8.7
[3]
  Activity: < 10%

## COc1ccc(CCN(C)CCCC(C#N)(c2ccc(OC)c(OC)c2)C(C)C)cc1OC (configuration not stated) [VERAPAMIL]
[1]
  IC50: 6.8 µM
[2]
  Ratio IC50: 8.7
[4]
  IC50: 15.9 µM
[5]
  Ratio IC50: 3.4
[6]
  IC50: 9.6 µM
[7]
  IC50: 40.8 µM
[8]
  IC50: > 80 µM
[9]
  IC50: > 80 µM
[10]
  Ratio IC50: 8.4
[11]
  Ratio IC50: 1.9

## COc1cc2c(cc1OC)CN(CCn1cc(COc3ccccc3NC(=O)c3cccc(C)c3)nn1)CC2
[1]
  IC50: 7.16 µM
[2]
  Ratio IC50: 7.6
[3]
  Activity: < 10%

## COc1cc2c(cc1OC)CN(CCn1cc(COc3ccccc3NC(=O)c3ccccc3OC)nn1)CC2
[1]
  IC50: 6.75 µM
[2]
  Ratio IC50: 8.1
[3]
  Activity: < 10%

## COc1cc2c(cc1OC)CN(CCn1cc(COc3ccccc3NC(=O)c3ccc(C(C)(C)C)cc3)nn1)CC2
[1]
  IC50: 1.67 µM
[2]
  Ratio IC50: 32.5
[3]
  Activity: < 10%
[12]
  IC50: > 80 µM
[13]
  IC50: > 80 µM
[4]
  IC50: 2.97 µM
[14]
  IC50: 3.14 µM
[15]
  IC50: 5.2 µM
[16]
  IC50: 6.39 µM
[17]
  IC50: 37 µM
[18]
  IC50: 43.8 µM
[19]
  IC50: 32.9 µM
[5]
  Ratio IC50: 18.5
[20]
  Ratio IC50: 17.4
[21]
  Ratio IC50: 10.5
[22]
  Ratio IC50: 8.6
[23]
  Ratio IC50: 1.5
[24]
  Ratio IC50: 1.3
[25]
  Ratio IC50: 1.6
K562/A02 [26]
  Activity: Dose-dependent effect
[6]
  IC50: 2.16 µM
[7]
  IC50: 11 µM
[8]
  IC50: 35.6 µM
[9]
  IC50: 54.5 µM
[10]
  Ratio IC50: 37.4
[11]
  Ratio IC50: 7.7
[27]
  Ratio IC50: 2.4
[28]
  Ratio IC50: 1.5
K562/A02 [29]
  fold change (FC): 1.55
K562/A02 [30]
  fold change (FC): 2.4
K562/A02 [31]
  fold change (FC): 4.04
K562/A02 [32]
  inhibition: Dose-dependent effect
K562/A02 [33]
  Ratio: 2.4

## COc1cc2c(cc1OC)CN(CCn1cc(COc3ccccc3NC(=O)c3ccc(C)cc3)nn1)CC2
[1]
  IC50: 7.25 µM
[2]
  Ratio IC50: 7.5
[3]
  Activity: < 10%

## COc1cc2c(cc1OC)CN(CCn1cc(COc3ccccc3NC(=O)c3ccc(N(C)C)cc3)nn1)CC2
[1]
  IC50: 9.32 µM
[2]
  Ratio IC50: 5.8
[3]
  Activity: < 10%

## COc1cc2c(cc1OC)CN(CCn1cc(COc3ccccc3NC(=O)c3ccc(C#N)cc3)nn1)CC2
[1]
  IC50: 14.4 µM
[2]
  Ratio IC50: 3.6
[3]
  Activity: < 10%

## COc1cc2c(cc1OC)CN(CCn1cc(COc3ccccc3NC(=O)c3cc(OC)c(OC)c(OC)c3)nn1)CC2
[1]
  IC50: 3.23 µM
[2]
  Ratio IC50: 16.8
[3]
  Activity: < 10%

## COc1cc2c(cc1OC)CN(CCn1cc(COc3ccccc3NC(=O)c3cccc([N+](=O)[O-])c3)nn1)CC2
[1]
  IC50: 15.1 µM
[2]
  Ratio IC50: 3.6
[3]
  Activity: < 10%
